# Sampled rows, rich in hits. Any-hit rate of the full collection: about 3%.
# SENP8 block-1 = SENP8 (human) protease inhibition. recombinant SENP8, Nedd8 substrate fluorescence. inhibition, % at 20 µM. hit rate 0.64% among 360,000. AID 602440. Q96LD8; in the data active = inhibition mostly above about 40%, no sharp cut-off; inactive = mostly below about 27%
# SENP8 block-2 = inhibitors of human SENP8 protease. hit rate 1.2% among 330,000. purified SENP8, Z-RLRGG-aminoluciferin cleavage, luminescence. inhibition, % at 10 µM; in the data active = inhibition above about 50%
# SENP7 inh = blocks the human protease SENP7; recombinant SENP7, Z-RLRGG-aminoluciferin luminescence, 40 min; hit rate 1.5% among 330,000; inhibition, % at 5 µM; AID 434973; Q9BQF6;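 active = inhibition above about 50% at the single test dose, limit read from the data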;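 note: plate controls were DMSO with enzyme for no effect and no enzyme buffer wells for full effect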
# Target sequence (Q9BQF6 706-1050 limits assumed): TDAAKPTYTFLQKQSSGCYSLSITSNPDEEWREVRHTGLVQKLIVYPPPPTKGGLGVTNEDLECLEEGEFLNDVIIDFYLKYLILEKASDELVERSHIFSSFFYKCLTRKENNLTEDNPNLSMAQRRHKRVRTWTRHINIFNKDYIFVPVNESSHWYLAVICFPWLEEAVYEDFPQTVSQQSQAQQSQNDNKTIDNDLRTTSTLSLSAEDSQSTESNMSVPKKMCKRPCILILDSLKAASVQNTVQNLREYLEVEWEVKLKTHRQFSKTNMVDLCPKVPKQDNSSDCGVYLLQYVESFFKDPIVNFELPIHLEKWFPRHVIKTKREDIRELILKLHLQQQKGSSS
# SENP6 block = SENP6 protease inhibition | inhibition, % at 10 µM | hit rate 1.8% among 330,000 | Recombinant SENP6 catalytic domain, aminoluciferin luminescence | AID 2599 | Q9GZR1;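 active = inhibition above about 50% at the single tested dose, limit read from the data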;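 note: plate controls were DMSO wells with enzyme for no effect and DMSO wells lacking enzyme for full effect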
# Apaf1 inhib = blocks human Apaf-1 apoptosome activity | O14727 | reconstituted apoptosome caspase-3 activity, DEVD-Rh110 fluorescence | inhibition, % at 20 µM | hit rate 0.71% among 330,000 | AID 489030; active = inhibition of at least 40% at 20 µM;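 note: plate controls were DMSO wells for no effect and DEVD-CHO caspase inhibitor wells for full effect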
#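 System: Apoptosome proteins | Medium: Hepes pH 7.5 with detergent and BSA | Also added: Cytochrome c trigger plus (Z-DEVD)2-Rh110 caspase-3 substrate | Incubation: 30 min compound preincubation, 50 min activation, room temperature | Detection: Rhodamine 110 fluorescence at Ex 480/Em 540 nm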
# UBC13 polyUb = human UBC13 polyubiquitination inhibition; UBC13 polyubiquitin chain formation, TR-FRET; inhibition, % at 20 µM; P61088; hit rate 0.47% among 330,000; in the data active = inhibition above about 45%, passing the limit was not always enough
# Target sequence (P61088 whole entry, looked up): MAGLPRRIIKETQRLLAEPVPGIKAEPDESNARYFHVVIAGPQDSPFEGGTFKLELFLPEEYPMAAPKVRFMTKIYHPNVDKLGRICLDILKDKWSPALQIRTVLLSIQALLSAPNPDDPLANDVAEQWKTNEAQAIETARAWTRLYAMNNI
# SENP8 conf = human SENP8 inhibition, confirmed | shares compounds with SENP7 inh | Recombinant SENP8, Z-RLRGG-aminoluciferin luminescence, 60 min | inhibition, % at 12.5 µM | hit rate 40% among 6,200 | AID 488912;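 active = mean inhibition across replicates above about 50%, limit read from the data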
# SENP6 confirm = confirmation of human SENP6 protease inhibitors | shares compounds with SENP7 inh | recombinant SENP6, Z-RLRGG-aminoluciferin luminescence | inhibition, % at 12.5 µM | hit rate 58% among 6,200
# SENP7 confirm = confirmation of human SENP7 protease inhibitors. AID 488917. inhibition, % at 12.5 µM. hit rate 69% among 6,200. shares compounds with SENP7 inh. recombinant SENP7, Z-RLRGG-aminoluciferin luminescence, 40 min
# Casp3 SENP sel = caspase-3 inhibition (SENP selectivity assay). shares compounds with SENP7 inh. purified caspase-3, Z-DEVD-aminoluciferin luminescence, 60 min. inhibition, % at 12.5 µM. hit rate 60% among 6,200. AID 488918;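 active = mean inhibition above about 50%, limit read from the data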;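 note: plate controls were enzyme with DMSO for no effect and wells without caspase-3 for full effect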
# SENP luc ctr = luminescence interference (SENP counter-screen); inhibition, % at 12.5 µM; Pre-incubated SENP8/Z-RLRGG-aminoluciferin, luciferase luminescence interference; hit rate 39% among 6,200; shares compounds with SENP7 inh;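 active = mean inhibition above about 50% when retested at one dose, limit read from the data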;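 note: plate controls were DMSO wells with completed reaction for no effect and substrate without enzyme for full effect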
# * hit, by the source's call; x = not tested or not shown.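 Rule for the calls, unless noted: active = mean inhibition above about 50% in the one-dose retest (limit read from the data); inactive = the rest.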
SMILES,SENP8 block-1,SENP8 block-2,SENP7 inh,SENP6 block,Apaf1 inhib,UBC13 polyUb,others
CN1C(=O)NC(=O)/C(=C/c2ccc([N+](=O)[O-])s2)C1=O,58*,33,6,50,15,-29,
O=C(Cc1cccs1)N1Cc2ccccc2-n2nncc2C1,-9,x,x,x,x,x,
Cn1c(O)c(C=Nc2ccc(Br)cc2)c(=O)n(C)c1=O,-157,50*,26,59*,3,-2,SENP8 conf=2;SENP6 confirm=3;SENP7 confirm=14;Casp3 SENP sel=0;SENP luc ctr=4
CC12CCC(=O)C=C1CC(O)C1C2CCC2(C)C1CCC2(C)O (stereo not given),-1,x,x,x,x,x,
CCN(CC)C(=O)c1ccc2c(c1)C1C(Cl)C(Sc3ccccc3[N+](=O)[O-])CC1C(C(=O)O)N2 (stereo not given),44*,14,6,12,25,-26,
COc1cc2c3cc1Oc1c(OC)c(OC)cc4c1[C@H](Cc1ccc(cc1)Oc1cc(ccc1O)C[C@H]3N(C)CC2)N(C)CC4,28,1,-8,2,8,24,
N#CC1c2ccccc2-n2nncc2CN1C(=O)CCc1ccccc1 (stereo not given),-2,x,x,x,x,x,
Cn1ncnc2c(=O)n(C)c(=O)nc1-2,101*,96*,96*,95*,99*,-60,
CCOC(=O)C1(CCc2ccccc2)CCN(Cc2ccc3c(c2)OCCO3)CC1,16,-8,9,70*,20,14,SENP8 conf=10;SENP6 confirm=1;SENP7 confirm=-4;Casp3 SENP sel=3;SENP luc ctr=-2
CC(=O)O/C(=C1\CC2C3CC=C4CC(OC(C)=O)CCC4(C)C3CCC2(C)C1=O)C(F)(F)F (stereo not given),10,x,x,x,x,x,
CC1=NN(c2ccccc2)C(=O)C1/C=C1\C(=O)NC(=O)N(c2cc(C)cc(C)c2)C1=O (stereo not given),40*,-1,4,10,9,-32,
CC(C)(C)c1cc(C=C(C#N)C#N)cc(C(C)(C)C)c1O,40*,11,5,1,0,-40,
Cc1ccnc(-n2c(C)nc3ccccc3c2=O)c1,23,-6,-10,-17,-3,-16,
O=c1[nH]c(=S)[nH]c(O)c1N=Nc1ccc2c(c1)OCO2,28,82*,85*,89*,6,-347,
CN[C@H]1C[C@H]2O[C@@](C)([C@H]1OC)n1c3ccccc3c3c4c(c5c6ccccc6n2c5c31)C(=O)NC4,x,-7,-2,-8,51*,26,
Cc1ccc2c(c1)C1CN(C)CCC1N2C(=O)c1cccs1 (stereo not given),11,0,0,-23,-10,-7,
C#C[C@]1(O)CCC2C3CCC4=C/C(=N/OCC(=O)NC(C)C(=O)NC(CCSC)C(=O)O)CC[C@]4(C)C3CC[C@@]21C (stereo not given in full),12,-7,-5,-25,12,-6,
COc1ccc(-c2nn(CCC#N)cc2C(=O)NCc2ccccc2)cc1[N+](=O)[O-],25,-11,13,-3,-15,2,
O=C1C=C(N2CC2)c2ccccc2C1=O,64*,x,x,x,x,x,
COc1ccc(NC(=O)[C@@H](NC(=O)N2C[C@H]3C[C@@H](C2)c2cccc(=O)n2C3)C(C)C)cc1,3,-1,-11,6,-8,1,
CCCN1CCc2cc(O)cc3c2[C@H]1Cc1ccc(O)c(O)c1-3,-87,2,0,-14,45*,16,
O=[N+]([O-])c1ccc(N2CCCC(C(F)(F)F)C2)c2ccncc12 (stereo not given),34,1,1,-5,28,-43,
Cc1cc2c(C(C)C)c(O)c(O)c(C=O)c2c(O)c1-c1c(C)cc2c(C(C)C)c(O)c(O)c(C=O)c2c1O,39*,x,x,x,x,x,
Nc1ccc2ccc3cccc[n+]3c2c1,-75,-3,0,0,1,-150,
Nc1c(C(=O)NCCN2CCOCC2)c2nc3ccccc3nc2n1Cc1ccccc1,-425,0,6,25,82*,-1,
SMILES,SENP8 block-1,SENP8 block-2,SENP7 inh,SENP6 block,Apaf1 inhib,UBC13 polyUb,others
C1=C(c2c[nH]c3ccccc23)CCNC1,x,-8,-7,-12,10,96*,
Cc1cc(OCC(=O)N2CCC(C(=O)O)CC2)c2c3c(c(=O)oc2c1)CCCC3,-169,6,6,1,-1,16,
O=C1c2ccccc2-c2cc3ccccc3cc21,-5,x,x,x,x,x,
COc1ccc2c(c1)NP(=S)(Oc1ccccc1)N2 (stereo not given),3,6,17,18,50*,-4,
O=C(O)c1ccc2c(c1)C1C(Cl)C(Sc3ccccc3[N+](=O)[O-])CC1C(c1cccc([N+](=O)[O-])c1)N2 (stereo not given),49*,x,x,x,x,x,
CC(C)(O)/C=C/C(=O)[C@](C)(O)C1[C@H](O)C[C@@]2(C)C3CC=C4C(C[C@H](O)[C@@H](O)C4(C)C)[C@]3(C)C(=O)C[C@]12C (stereo not given in full),6,1,5,-2,4,4,
CN1CCN(c2ccc(N)cc2)CC1,51*,11,-2,2,15,39,
c1ccc2c(c1)[nH]c1cnccc12,-405,12,-2,-8,-9,23,
Fc1ccc(C(OCCN2CCN(CCCc3ccccc3)CC2)c2ccc(F)cc2)cc1,0,-8,10,-6,56*,49*,
CC[C@@H]1C=CC=CC[C@H](C)[C@@H](O)[C@@H](C)C(=O)[C@H](C)[C@@H](O)[C@H](C)C(=O)[C@H](C)[C@@H](O)[C@H](C)C=CC(=O)O[C@H]2[C@@H](C)[C@@H](CC1)O[C@@]1(CC[C@@H](C)[C@@H](C[C@H](C)O)O1)[C@@H]2C,x,-3,-9,-24,21,59*,
CCCCn1c(NC(=O)c2ccc(Br)o2)c(C(=O)OCC)c2nc3ccccc3nc21,-372,62*,14,75*,79*,-36,
CC(C)N=C(NC(C)C)N1CC1,22,x,x,x,x,x,
O=C1CN=C(c2ccc(Br)cc2)c2c(sc3c2CCCC3)N1CCN1CCCCC1,4,-7,-6,-20,19,7,
COC(=O)C1=C(c2ccc(Cl)c(C(F)(F)F)c2)C[C@@H]2CC[C@H]1N2C(=O)NCC1CC1,23,11,-3,1,12,13,
